Source: PubChem BioAssay
RGS4 block – human RGS4 inhibition; HEK293 M3R/RGS4 inducible, Fluo-4 calcium flux; active compounds read high; triggered by carbachol at its EC20; hit rate 0.45% among 310,000; B-score at 10 µM; AID 463165;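 active = B-score, a plate-corrected calcium signal, over three deviations above library mean, with baseline fluorescence within five deviations of library mean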;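 note: RGS4 expression induced by doxycycline in cells with stable M3 receptor; B-score is computed from the integrated fluorescence ratio over baseline after carbachol; higher B-score means a larger calcium signal and so more RGS4 inhibition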
Target sequence (P49798 whole entry, looked up): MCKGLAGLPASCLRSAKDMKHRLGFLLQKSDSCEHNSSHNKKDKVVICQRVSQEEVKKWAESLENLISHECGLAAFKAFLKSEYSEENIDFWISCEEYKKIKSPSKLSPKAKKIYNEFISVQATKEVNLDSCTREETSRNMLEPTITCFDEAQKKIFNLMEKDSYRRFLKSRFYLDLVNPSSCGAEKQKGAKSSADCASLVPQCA
MrgX1 PAM – allosterically activates human MrgX1 receptor signaling; hit rate 0.63% among 310,000; B-score at 10 µM; AID 588675; MrgX1-HEK293, Fluo-4 calcium flux, FDSS; active compounds read high;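 active = plate-corrected calcium response at least 3 library SD above typical, normal starting fluorescence, not activating the receptor alone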;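 note: compound read alongside a low EC10 to EC30 dose of BAM8-22 agonist; peak minus trough fluorescence over baseline measured at the second addition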
Target sequence (Q96LB2 whole entry, looked up): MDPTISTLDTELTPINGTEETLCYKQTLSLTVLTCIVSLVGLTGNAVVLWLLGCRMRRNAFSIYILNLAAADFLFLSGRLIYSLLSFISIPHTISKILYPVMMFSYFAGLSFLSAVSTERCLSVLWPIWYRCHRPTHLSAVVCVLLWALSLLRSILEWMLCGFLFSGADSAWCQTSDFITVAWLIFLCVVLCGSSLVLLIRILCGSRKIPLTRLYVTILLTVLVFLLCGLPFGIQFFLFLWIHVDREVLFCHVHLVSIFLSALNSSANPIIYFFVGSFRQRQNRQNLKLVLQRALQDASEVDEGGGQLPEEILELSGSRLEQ
MrgX1 antagonist – antagonists of human MrgX1 receptor; B-score at 10 µM; MRGX1-HEK293 calcium flux, Fluo-4, BAM8-22 antagonism; active compounds read low; hit rate 1.3% among 310,000; Q96LB2;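 active = calcium-response B-score plate-corrected more than 3 library SD below zero, starting fluorescence within 5 deviations, no agonist response on first addition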;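 note: peak minus trough fluorescence over baseline after final BAM8-22 challenge near maximal dose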
RGS4 act – RGS4 potentiation or activation; HEK293 M3R/inducible RGS4, carbachol calcium flux Fluo4; active compounds read low; B-score at 10 µM; hit rate 0.92% among 310,000; AID 463111;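 active = B-score of the integrated calcium signal more than 4 SD below the library mean, with starting fluorescence not abnormally high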;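 note: negative B-score means reduced calcium response which marks RGS4 activation or potentiation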
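test system = HEK293 cells with stable M3R and inducible RGS4 | schedule = recording 10 s baseline at 1 Hz, 100 s post-agonist | technique = Fluo4-AM (2 µM) calcium-flux fluorescence, kinetic read | measure = Agonist-evoked peak-minus-minimum fluorescence over baseline, integrated ratio, B score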
MrgX1 agonist – human MrgX1 receptor agonism, primary screen. Q96LB2. MrgX1-HEK293 cells, Fluo-4 calcium fluorescence, agonist mode; active compounds read high. B-score at 10 µM. hit rate 0.44% among 310,000;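 active = calcium response B-score plate-corrected fluorescence ratio at least 3 library SD, with starting fluorescence B-score inside 5 SD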
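Material – MrgX1-expressing HEK293 cells · Input – 15,000 cells seeded per well · Dosing – compound as first of three additions · Times – overnight seeding, then 1 h dark dye loading · Measured by – kinetic Fluo-4 NW fluorescence of intracellular calcium · Read-out – B-scored fluorescence response ratio · Benchmarks – positive and negative control wells on each plate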
MrgX1 PAM conf – confirmation of human MrgX1 receptor positive allosteric modulators; MrgX1-HEK293, Fluo-4 calcium fluorescence, FDSS; hit rate 13% among 1,200; shares compounds with MrgX1 PAM; activation (ratio percentage), % at 10 µM; AID 602413;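 active = ratio at least 3 SD above the weak peptide control, stable starting fluorescence, no direct agonism earlier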;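 note: compound followed by low BAM8-22 agonist challenge near EC20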
HEK293 Ca flux – counter-screen for MrgX1 antagonists: effect in parental HEK293 cells; shares compounds with MrgX1 antagonist; Fluo-4 calcium fluorescence, FDSS; fluorescence ratio F(max-min)/F0 at 10 µM; hit rate 2% among 4,000; AID 624111;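 active = duplicate-averaged calcium fluorescence ratio at least three times the standard deviation of buffer wells, a nonspecific response in parental cells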
HEK293 Ca counter – activity in parental HEK293 cells without MrgX1 | shares compounds with MrgX1 antagonist | parental HEK293 calcium flux, Fluo-4 fluorescence ratio; active compounds read high | fluorescence ratio F(max-min)/F0 at 10 µM | hit rate 0.4% among 4,000 | AID 624114;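 active = calcium fluorescence ratio, averaged over duplicates, at least 3 SD of the buffer-well ratio, meaning a nonspecific response in receptor-free cells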;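 note: untransfected parental HEK293 lacking MrgX1 used as counterscreen for MrgX1 allosteric activators; fluorescence change taken during the second addition on a kinetic imager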
HEK293 Ca cntr2 – MrgX1 activator counter-screen hit in parental HEK293 cells | shares compounds with MrgX1 antagonist | Fluo-4 calcium fluorescence (FDSS); active compounds read high | fluorescence ratio F(max-min)/F0 at 10 µM | hit rate 8.7% among 4,000 | AID 624115;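 active = calcium fluorescence ratio at least three times the spread of buffer wells, meaning a non-specific response in parental cells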
Numbers without * were called inactive; i = inactive; . = not tested or not shown. Shown are actives, neighbours in structure and some others; about 3.5% of the full set was active somewhere.

SMILES | RGS4 block | MrgX1 PAM | MrgX1 antagonist | RGS4 act | MrgX1 agonist | MrgX1 PAM conf | HEK293 Ca flux | HEK293 Ca counter | HEK293 Ca cntr2
CCc1ccc(N(C(=O)CCC(=O)Nc2cc(C)on2)C(C(=O)NC2CCCC2)c2ccco2)cc1 (stereo not drawn) | i | i | i | i | i | . | . | . | .
O=C(O)c1c2c(nc3ccccc13)/C(=C/c1c(F)cccc1F)CCC2 | i | 8.2* | i | i | i | i | i | i | i
CCn1c(=S)[nH]c2cc(C(=O)OC)ccc2c1=O | i | 8.08* | i | i | i | i | i | i | i
CSc1nc(SCC(=O)O)c2sc3nc(-c4ccccc4)c4c(c3c2n1)CCC4 | i | . | . | i | . | . | . | . | .
CC(C)N(C(C)C)S(=O)(=O)c1ccc(Cl)nc1 | i | 7.69* | i | i | i | i | i | i | i
COc1ccc(CC(=O)N(c2ccccc2)c2nc(C)cs2)cc1 | i | 10.6* | i | i | i | i | i | i | i
COc1ccc(NC(=O)C2CCCN(c3c4c(nc5ncnn35)CCC4)C2)cc1 (stereo not drawn) | i | i | i | i | i | . | . | . | .
CCCCn1c(SCC(=O)NC(C)CC)nc2ccc(N3CCOCC3)cc2c1=O (stereo not drawn) | i | i | i | i | i | . | . | . | .
Cc1cccc(CCNC(=O)C2CCN(S(=O)(=O)c3ccccc3)CC2)c1 | i | 10.6* | i | i | i | i | i | i | i
Cn1c(SCC(=O)N2CCCC2=O)nnc1-c1ccccc1F | i | 8.79* | i | i | i | i | i | i | i
c1ccc(OCCCCN2CCCCC2)cc1 | i | i | i | i | i | . | . | . | .
CC(C)=CCc1c(C)nc2ccccc2c1C(=O)O | i | 11.4* | i | i | i | i | i | i | i
CS(=O)(=O)N(CC(=O)NCc1ccccc1Cl)c1cccc([N+](=O)[O-])c1 | i | i | i | i | i | . | . | . | .
CC(OC(=O)[C@H](C)NC(=O)c1ccccc1Cl)C(=O)NCc1ccc2c(c1)OCO2 (stereo partly drawn) | i | i | i | i | i | . | . | . | .
Cc1cc(C)cc(NC(=O)CCC(=O)Nc2nnc(C(F)(F)F)s2)c1 | i | i | i | i | i | . | . | . | .
CCC1=NN2C(=N)/C(=C\c3ccc(SCc4ccco4)o3)C(=O)N=C2S1 | i | 22.1* | i | i | i | i | i | i | 57*
COc1ccc(CNC(=O)CCN2C(=O)c3ccncc3C2=O)cc1OC | i | 26.7* | i | i | i | 13.2%* | i | i | i
CCO/N=C(\C)c1c(O)c(CC)c(-c2ccccc2)n(-c2ccccc2)c1=O | i | i | i | i | i | . | . | . | .
CC(O)CNc1nc2ccccc2n1CC(=O)NC12CC3CC(CC(C3)C1)C2 (stereo not drawn) | i | 7.4* | i | i | i | i | i | i | i
Cc1ccccc1NC(=O)Cc1nc(COC(=O)C(C)C)cs1 | i | i | i | i | i | . | . | . | .
Cc1ccc(C)c(N(C(=O)c2snc(C(N)=O)c2N)C(C(=O)NCC2CCCO2)c2cccs2)c1 (stereo not drawn) | i | i | i | i | i | . | . | . | .
CCC(C(=O)O)n1cnc2scc(-c3ccc(C)c(C)c3)c2c1=O (stereo not drawn) | i | i | i | i | i | . | . | . | .
CCOC(=O)Cc1csc(NC(=O)c2ccc(Br)o2)n1 | i | 16.5* | i | i | i | i | i | i | i
O=C(CCl)Nc1cccc(S(=O)(=O)NC2=NCCC2)c1 | i | 7.93* | i | i | i | i | i | i | i
O=C(CNC(=O)c1ccc(Cl)cc1)OCC(=O)N1CCCC1 | i | i | i | i | i | . | . | . | .
